Reference: publication PMC4388048 (Journal of medicinal chemistry, 2015)

Key:
[1] = assay type: in vivo; details: CD-1 mice, 10 nmol intravenously, 4 h postinjection, N = 5
Method in brief: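 Anesthetised male CD-1 mice (~25 g; ketamine/xylazine i.p.) received test fluorophore intravenously. After 4 h of imaging, urine was collected from the bladder. Urine volume and optical absorbance were measured to estimate the amount of injected dye excreted.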

[2] = In vivo biodistribution and clearance by real-time NIR fluorescence imaging; details: CD-1 mice, 10 nmol intravenously, imaging over 4 h
Method in brief: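 Male CD-1 mice (~25 g) were anesthetised with ketamine 100 mg/kg and xylazine 10 mg/kg i.p., then given 10 nmol of test fluorophore intravenously. Real-time FLARE imaging used 760 nm excitation at 11 mW/cm2 with white light (400–650 nm). Colour and NIR images were acquired together at up to 15 Hz. Resected organs were also imaged. Exposure and normalisation were held constant.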

[3] = Optical stability in serum; assay type: in vitro ADME, fetal bovine serum; details: 100% FBS, pH 7.4, 37 °C, 24 h
[4] = Optical properties in 100% FBS; assay type: physicochemical; details: pH 7.4, 37 °C
Method in brief: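 Absorbance (200–1100 nm) and fluorescence (350–1000 nm) spectra were recorded for 1 µM test dye in 100% FBS, pH 7.4, using fibre-optic spectrometers. Excitation was 8 mW from a 655 or 765 nm laser diode, chosen by structure. Quantum yield was calibrated against oxazine 725 in ethylene glycol (QY 19%) and ICG in DMSO (QY 13%), with absorbance matched at 655 and 765 nm.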

CC1(C)C(/C=C/C=C/C=C/C=C2\N(CCCCS(=O)(=O)O)c3ccc4ccccc4c3C2(C)C)=[N+](CCCCS(=O)(=O)[O-])c2ccc3ccccc3c21 [ICG, indocyanine green]
Renal excretion amount in urine [1]: 3 % ID

Br.Br.CC1(C)C(/C=C/C2=C(Sc3ccc(C(=O)O)cc3)C(=C/C=C3/N(CCC[N+](C)(C)C)c4ccc(S(=O)(=O)[O-])cc4C3(C)C)/CCC2)=[N+](CCC[N+](C)(C)C)c2ccc(S(=O)(=O)[O-])cc21.[Br-] [compound 8, Mono(2-((E)-2-((E)-2-((4-carboxyphenyl)thio)-3-((E)-2-(3,3-dimethyl-5-sulfonato-1-(3-(trimethylammonio)propyl)indolin-2-ylidene)ethylidene)cyclohex-1-en-1-yl)vinyl)-3,3-dimethyl-1-(3-(trimethylammonio)propyl)-3H-indol-1-ium-5-sulfonate) Tribromide]
uptake in liver [2]: weak uptake in liver

Mono(2-((E)-2-((E)-2-((4-(aminomethyl)phenyl)thio)-3-((E)-2-(3,3-dimethyl-5-sulfonato-1-(3-(trimethylammonio)propyl)indolin-2-ylidene)ethylidene)cyclohex-1-en-1-yl)vinyl)-3,3-dimethyl-1-(3-(trimethylammonio)propyl)-3H-indol-1-ium-5-sulfonate) Tribromide [compound 11]
Optical stability in serum [3]: increased stability

Mono(2-((E)-2-((E)-2-((4-(carboxymethyl)phenyl)thio)-3-((E)-2-(3,3-dimethyl-5-sulfonato-1-(3-(trimethylammonio)propyl)indolin-2-ylidene)ethylidene)cyclohex-1-en-1-yl)vinyl)-3,3-dimethyl-1-(3-(trimethylammonio)propyl)-3H-indol-1-ium-5-sulfonate) Tribromide [compound 9]
uptake in liver [2]: weak uptake in liver
Optical stability in serum [3]: increased stability

Br.Br.CC1(C)C(/C=C/C2=C(Oc3ccc(CCN)cc3)C(=C/C=C3/N(CCC[N+](C)(C)C)c4ccc(S(=O)(=O)[O-])cc4C3(C)C)/CCC2)=[N+](CCC[N+](C)(C)C)c2ccc(S(=O)(=O)[O-])cc21.[Br-] [compound 4, Mono(2-((E)-2-((E)-2-(4-(2-aminoethyl)phenoxy)-3-((E)-2-(3,3-dimethyl-5-sulfonato-1-(3-(trimethylammonio)propyl)-indolin-2-ylidene)ethylidene)cyclohex-1-en-1-yl)vinyl)-3,3-dimethyl-1-(3-(trimethylammonio)propyl)-3H-indol-1-ium-5-sulfonate) Tribromide]
molar extinction coefficient [4]: highest
quantum yield [4]: highest
Optical stability in serum [3]: least stable
